Assay results from ChEMBL document CHEMBL3124926, “Identification of highly efficacious glucocorticoid receptor agonists with a potential for reduced clinical bone side effects” (J Med Chem, 2014).
In brackets after ≈: the same amount, converted by molar mass. Each block holds one compound with its values, some of them ahead of it.

Columns and labels:
[1] = target: T1, Progesterone receptor (Homo sapiens, UniProt P06401); experiment: Competitive binding affinity to progesterone receptor (unknown origin) expressed in baculovirus-infected cell system after 1 hr by fluorescence polarization assay in presence of tetramethylrhodamine-labeled RU-486
T1 sequence (P06401 whole entry): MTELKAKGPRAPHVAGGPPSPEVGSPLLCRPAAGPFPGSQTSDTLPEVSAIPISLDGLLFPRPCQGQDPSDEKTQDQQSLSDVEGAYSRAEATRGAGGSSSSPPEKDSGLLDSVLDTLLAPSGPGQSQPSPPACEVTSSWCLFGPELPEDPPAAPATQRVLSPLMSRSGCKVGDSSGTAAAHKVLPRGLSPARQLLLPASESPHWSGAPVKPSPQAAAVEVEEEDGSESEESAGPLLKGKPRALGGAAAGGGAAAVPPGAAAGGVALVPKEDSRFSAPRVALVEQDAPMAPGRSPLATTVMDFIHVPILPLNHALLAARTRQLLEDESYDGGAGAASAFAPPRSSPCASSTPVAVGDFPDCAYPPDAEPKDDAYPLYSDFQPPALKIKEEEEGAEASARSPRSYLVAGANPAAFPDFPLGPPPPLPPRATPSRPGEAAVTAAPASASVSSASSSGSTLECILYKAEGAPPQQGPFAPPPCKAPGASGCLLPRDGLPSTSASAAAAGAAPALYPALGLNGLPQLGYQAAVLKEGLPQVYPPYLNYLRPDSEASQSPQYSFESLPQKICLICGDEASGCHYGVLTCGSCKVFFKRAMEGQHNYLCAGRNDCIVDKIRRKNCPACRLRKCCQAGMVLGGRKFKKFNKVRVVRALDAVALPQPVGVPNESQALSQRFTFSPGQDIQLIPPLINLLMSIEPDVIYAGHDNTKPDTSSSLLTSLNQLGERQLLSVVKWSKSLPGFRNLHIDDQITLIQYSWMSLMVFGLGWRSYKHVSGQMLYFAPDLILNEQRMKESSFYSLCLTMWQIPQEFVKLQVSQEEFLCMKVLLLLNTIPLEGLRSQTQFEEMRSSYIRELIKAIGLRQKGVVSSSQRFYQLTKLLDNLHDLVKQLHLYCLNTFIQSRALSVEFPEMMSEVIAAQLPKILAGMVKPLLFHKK
Outline: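 PR from lysate of insect cells infected with receptor baculovirus alone, diluted 13-fold. Probe 5 nM tetramethylrhodamine-labeled RU-486 in pH 7.4 TES/KCl/molybdate buffer with 1% DMSO. 1 h at room temperature in the dark, then fluorescence polarization (ex 550/em 580 nm). Background set with 2 μM RU-486. IC50 from duplicate 11-point curves, four-parameter logistic fit, mean of at least two determinations.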

[2] = Permeability across human Caco2 cells; assay type: ADME, cell-based; details: Caco-2, read-out: permeability
[3] = Aqueous solubility of the compound in buffer at pH 7; assay type: physicochemical
[4] = test system: Mus musculus; experiment: Toxicity in collagen-induced B10.RIII mouse arthritis model assessed as change in body fat at 100 mg/kg, po qd for 35 days relative to 1% methylcellulose-treated control; assay type: organism-based; set-up: dose 100 mg/kg, route oral; details: in vivo, 840 h
Outline: (§1)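 Female B10.RIII mice were immunized at 12–15 weeks with porcine type II collagen emulsified in complete Freund's adjuvant (100 μg intradermal, tail base). Animals were enrolled at first arthritis signs, 10 per group, and dosed orally once daily for five weeks in 1% methylcellulose. Paws were scored 1–4 each (max 16), with AUC taken. Serum was collected at day 35. Femur cortical thickness was measured by microCT in non-immunized, age-matched mice given the same dosing.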

[5] = test system: Mus musculus; experiment: Antiinflammatory activity in po dosed Balb/c mouse assessed as inhibition of LPS-induced TNFalpha production administered 60 mins prior to LPS challenge measured after 1 hr by […]; assay type: functional
[6] = test system: Mus musculus; experiment: Toxicity in collagen-induced B10.RIII mouse arthritis model assessed as change in triglyceride level at 100 mg/kg, po qd for 35 days relative to 1% methylcellulose-treated control; assay type: organism-based; set-up: dose 100 mg/kg, route oral; details: in vivo, 840 h; outline: as §1
[7] = Volume of distribution at steady state in rat at 5 mg/kg, iv and 30 mg/kg, po; assay type: ADME, organism-based; details: in vivo, read-out: Vdss
Outline: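 Rat pharmacokinetics: single intravenous dose of 5 mg/kg in 80/20 PEG/water, plus a separate oral dose of 30 mg/kg in 80/18/2 PEG/water/Tween. Steady-state volume of distribution is from the iv arm; clearance, half-life and oral bioavailability come from the same study.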

[8] = test system: Mus musculus; experiment: Toxicity in nonimmunized, nondiseased mouse assessed as change in femur cortical thickness at 100 mg/kg, po qd for 35 days relative to 1% methylcellulose-treated control; details: in vivo, 840 h
[9] = Half life in rat at 5 mg/kg, iv and 30 mg/kg, po; assay type: ADME, organism-based; details: in vivo
Outline: (§2)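 Rat PK: 5 mg/kg iv in 80/20 PEG/water and 30 mg/kg po in 80/18/2 PEG/water/Tween.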

[10] = test system: Rattus norvegicus; experiment: Clearance in rat at 5 mg/kg, iv and 30 mg/kg, po; assay type: ADME, organism-based; details: in vivo; outline: as §2
[11] = Oral bioavailability in rat at 30 mg/kg; assay type: ADME, organism-based; details: in vivo
[12] = test system: Mus musculus; experiment: Toxicity in collagen-induced B10.RIII mouse arthritis model assessed as change in AUC at 100 mg/kg, po qd for 35 days relative to 1% methylcellulose-treated control; assay type: organism-based; set-up: dose 100 mg/kg, route oral; details: in vivo, 840 h; outline: as §1
[13] = Cmax in B10.RIII mouse at 100 mg/kg, po; assay type: ADME, organism-based; set-up: dose 100 mg/kg, route oral; details: in vivo
Outline: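 Plasma levels measured in satellite B10.RIII mice (n = 3) after a single 100 mg/kg oral dose.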

[14] = Half life in rat at 2 mg/kg, iv and 30 mg/kg, po; assay type: ADME, organism-based; details: in vivo
Outline: (§3)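 Rat PK: 2 mg/kg iv in 80/20 PEG/water and 30 mg/kg po in 80/18/2 PEG/water/Tween.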

[15] = test system: Mus musculus; experiment: Toxicity in collagen-induced B10.RIII mouse arthritis model assessed as change in body fat at 100 mg/kg, po qd for 35 days relative to 30% cremophor-treated control; assay type: organism-based; set-up: dose 100 mg/kg, route oral; details: in vivo, 840 h
Outline: (§4)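 Female B10.RIII mice were immunized with porcine type II collagen in complete Freund's adjuvant, enrolled at arthritis onset (10/group), and dosed orally once daily for five weeks in 30% cremophor vehicle. Four paws were scored 1–4 (max 16), as AUC. Serum biomarkers were taken at day 35. Femur cortical thickness was measured by microCT in non-immunized, age-matched mice dosed identically.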

[16] = test system: Mus musculus; experiment: Toxicity in collagen-induced B10.RIII mouse arthritis model assessed as change in free fatty acid level at 100 mg/kg, po qd for 35 days relative to 30% cremophor-treated control; assay type: organism-based; set-up: dose 100 mg/kg, route oral; details: in vivo, 840 h; outline: as §4
[17] = Volume of distribution at steady state in rat at 2 mg/kg, iv and 30 mg/kg, po; assay type: ADME, organism-based; details: in vivo, read-out: Vdss; outline: as §3
[18] = test system: Rattus norvegicus; experiment: Clearance in rat at 2 mg/kg, iv and 30 mg/kg, po; assay type: ADME, organism-based; details: in vivo; outline: as §3
[19] = test system: Mus musculus; experiment: Toxicity in collagen-induced B10.RIII mouse arthritis model assessed as change in insulin level at 100 mg/kg, po qd for 35 days relative to 30% cremophor-treated control; assay type: organism-based; set-up: dose 100 mg/kg, route oral; details: in vivo, 840 h; outline: as §4
[20] = test system: Mus musculus; experiment: Toxicity in collagen-induced B10.RIII mouse arthritis model assessed as change in femur cortical thickness at 100 mg/kg, po qd for 35 days relative to 30% cremophor-treated control; assay type: organism-based; set-up: dose 100 mg/kg, route oral; details: in vivo, 840 h; outline: as §4

IC50 [1]: > 2000 nM | Papp [2]: 11 ×10⁻⁶ cm/s | solubility [3]: 11 µg/mL (≈ 27.8 µM)
SMILES: Cc1ccc(F)cc1C(C)(C)CC(O)(Cc1cc2ncncc2[nH]1)C(F)(F)F (racemic)

IC50 [1]: 880 nM
SMILES: CC(C)(CC(O)(Cc1cc2ncncc2[nH]1)C(F)(F)F)c1ccc(F)cc1O (racemic)

IC50 [1]: > 2000 nM | Papp [2]: 13 ×10⁻⁶ cm/s | solubility [3]: 2 µg/mL (≈ 5.06 µM)
SMILES: Cc1ccc(F)cc1C(C)(C)CC(O)(Cc1cc2nnccc2[nH]1)C(F)(F)F (racemic)

IC50 [1]: > 2000 nM
SMILES: Cc1ccc(F)cc1C(C)(C)CC(O)(Cc1cc2cc(-c3ccccc3)nnc2[nH]1)C(F)(F)F (racemic)

IC50 [1]: > 2000 nM | Vd [7]: 2.1 L/kg | half-life [9]: 36 min | CL [10]: 61% | bioavailability [11]: 13% | Cmax [13]: 4.32 µM
SMILES: Cc1ccc(F)cc1C(C)(C)C[C@@](O)(Cc1cc2ncncc2[nH]1)C(F)(F)F
Activity [4]: 32% | ED50 [5]: 1 mg/kg | Activity [6]: -14% | Activity [8]: -6% | Activity [12]: -57%

IC50 [1]: > 2000 nM
SMILES: Cc1ccc(F)cc1C(C)(C)CC(O)(Cc1cc2nc(-c3cccnc3)ncc2[nH]1)C(F)(F)F (racemic)

Further lines, the compound ahead of its results:

SMILES: CC(C)(CC(O)(Cc1cc2ncncc2[nH]1)C(F)(F)F)c1cc(Cl)cc2c1OCC2 (racemic)
IC50 [1]: 1700 nM

SMILES: Cc1ccc(F)cc1C(C)(C)CC(O)(Cc1cc2nc(N3CCS(=O)(=O)CC3)ncc2[nH]1)C(F)(F)F (racemic)
IC50 [1]: > 2000 nM

SMILES: Cc1ccc(F)cc1C(C)(C)C[C@@](O)(Cc1cc2nnccc2[nH]1)C(F)(F)F
ED50 [5]: 3 mg/kg | half-life [14]: 30 min | Activity [15]: 8% | IC50 [1]: > 2000 nM | Activity [16]: -2% | bioavailability [11]: 9% | Cmax [13]: 38.9 µM | Vd [17]: 3.7 L/kg | CL [18]: > 100% | Activity [19]: -36% | Activity [20]: -8%

SMILES: Cc1ccc(F)cc1C(C)(C)CC(O)(Cc1cc2nc(-c3ccccc3)ncc2[nH]1)C(F)(F)F (racemic)
IC50 [1]: > 2000 nM
